Bioassay records (PubChem)
OX1R antag-1 – antagonists of human orexin 1 receptor (OX1R); inhibition, % at 6.6 µM; AID 485270, 2010; Orexin/Hypocretin receptor type 1 (Homo sapiens), O43613; 330,000 compounds, 1.8% hits; OX1R-expressing cells, FRET antagonist read-out; in the data active means inhibition mostly above about 38%, no sharp cut-off; inactive means mostly below about 40%;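 further: 0% = agonist challenge alone and 100% = reference antagonist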
CHO parental Ca – ATP-evoked calcium signal inhibitors, parental CHO, primary screen, counter-screen for OX1R antagonist project, cell-based, fluorescence, Fluo-8 calcium dye | parental CHO-K1, ATP-induced calcium, Fluo-8 fluorescence | 330,000 compounds, 0.63% hits | inhibition, % at 5.6 µM;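 active means inhibition above that plate's mean sample inhibition plus 3 SD, cut at about 26% in these data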;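 further: 0% = ATP-challenged DMSO wells and 100% = DMSO wells without ATP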
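Assay system: untransfected parental CHO cell line. Also added: ATP agonist challenge. Dosing: one dose, 5.6 µM nominal. Measured by: Fluo-8 fluorescence. Read-out: % inhibition. Benchmarks: ATP wells versus no-ATP DMSO wells. Repeats: no replicates.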
V1R ag counter – agonists of human V1a receptor, primary screen, counter-screen for OXTR agonist project, fluorescence, CHO-V1R cells; Vasopressin V1a receptor (Homo sapiens), P37288; 320,000 compounds, 0.25% hits; Fluo-8 calcium fluorescence, agonist mode; 0% DMSO, 100% 3 nM vasopressin; activation, % at 3 µM; AID 2797, 2010;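 active means activation above the mean activation of all tested compounds plus 3 SD, per screening run, cut at about 20% in these data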;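 further: signal is peak over basal fluorescence ratio across a 100 second FLIPR read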
Target sequence (P37288 whole entry, looked up): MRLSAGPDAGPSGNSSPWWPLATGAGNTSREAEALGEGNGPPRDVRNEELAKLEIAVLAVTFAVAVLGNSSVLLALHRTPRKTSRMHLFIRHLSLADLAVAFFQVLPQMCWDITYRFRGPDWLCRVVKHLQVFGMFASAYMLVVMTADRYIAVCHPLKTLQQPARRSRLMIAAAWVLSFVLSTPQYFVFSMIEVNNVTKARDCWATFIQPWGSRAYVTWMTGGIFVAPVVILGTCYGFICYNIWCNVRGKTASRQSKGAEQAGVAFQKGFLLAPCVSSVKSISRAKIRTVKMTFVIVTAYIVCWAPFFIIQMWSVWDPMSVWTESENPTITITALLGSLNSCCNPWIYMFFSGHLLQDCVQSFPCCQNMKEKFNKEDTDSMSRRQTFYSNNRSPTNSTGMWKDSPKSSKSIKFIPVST
OX1R antag-2 – OX1R (HCRTR1) antagonists, primary screen, fluorescence, CHO/OX1R cells, Fluo-8 calcium, orexin A. inhibition, % at 5 µM. Fluo-8 calcium fluorescence. AID 434989, 2010. 330,000 compounds, 0.43% hits. Orexin/Hypocretin receptor type 1 (Homo sapiens), O43613;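 active means inhibition above its plate's threshold, mean inhibition of all tested compounds on the plate plus 3 SD, cut at about 37% in these data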;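 further: 0% = orexin A challenge wells and 100% = SB-334867-A antagonist wells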
OXTR ag – human OXTR agonists, primary screen, fluorescence, CHO-OTR cells, Fluo-8 calcium; Oxytocin receptor (Homo sapiens), P30559; Fluo-8 calcium fluorescence; normalized: DMSO 0%, oxytocin 100%; activation, % at 3 µM; 320,000 compounds, 0.32% hits; AID 2435, 2010;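 active means activation above the mean of all tested compounds plus 3 SD, cutoff set per screening run, cut at about 20% in these data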;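 further: peak over basal fluorescence ratio from a 100 s FLIPR kinetic read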
OXTR potentiate – human OXTR potentiators, primary screen, fluorescence, CHO-OTR cells, Fluo-8 calcium | Oxytocin receptor (Homo sapiens), P30559 | Fluo-8 calcium fluorescence, potentiator mode; 0% = oxytocin EC15, 100% = EC100 | activation, % at 3 µM | 320,000 compounds, 0.061% hits | AID 2445, 2010;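 active means activation above that plate's cutoff, the mean activation of tested compounds plus 3 SD, cut at about 6.6% in these data, passing the limit was not always enough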;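 further: 100% uses oxytocin at 75 nM as the full agonist control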
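Assay system: CHO cell line stably expressing human OTR | Also added: Oxytocin at about EC15, sub-maximal agonist stimulus | Times: Compound 6 min at room temperature before oxytocin, 100 s read | Measured by: Fluo-8 intracellular calcium fluorescence, ex 470-495, em 515-575 nm | Controls: EC15 oxytocin alone as 0%, 75 nM oxytocin as 100%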
OX1R Ca confirm – OX1R (HCRTR1) antagonists, confirmation, fluorescence, CHO/OX1R cells, Fluo-8 calcium, orexin A | AID 492963, 2010 | inhibition, % at 5 µM | orexin A calcium Fluo-8 fluorescence | shares compounds with OX1R antag-2 | 1,100 compounds, 38% hits; in the data active means inhibition above about 29%;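 further: 0% = agonist challenge alone and 100% = reference antagonist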
CHO Ca counter – ATP-evoked calcium inhibition in parental CHO, counter-screen for OX1R antagonist project, cell-based, fluorescence, CHO-K1, triplicate. inhibition, % at 5.6 µM. 1,100 compounds, 9.3% hits. shares compounds with OX1R antag-2. ATP-induced calcium, Fluo-8 fluorescence;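 active means inhibition above a per-plate limit, the mean inhibition of that plate's test compounds plus 3 SD, cut at about 25% in these data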;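 further: 0% = ATP challenge with DMSO and 100% = DMSO without ATP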
OX1R HTRF conf – OX1R (HCRTR1) antagonists, confirmation, cell-based, HTRF. shares compounds with OX1R antag-1. OX1R-expressing cells, HTRF antagonist assay. AID 492964, 2010. 1,800 compounds, 49% hits. inhibition, % at 6.6 µM; in the data active means inhibition above about 55%;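 further: CHO cells expressing OX1R stimulated with orexin A at about EC80; 0% = agonist challenge alone and 100% = reference antagonist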
CHO-K1 HTRF – signal inhibition in parental CHO-K1 cells, counter-screen for OX1R antagonist project, cell-based, HTRF; shares compounds with OX1R antag-1; HTRF counterscreen; inhibition, % at 6.6 µM; 1,800 compounds, 48% hits; AID 493232, 2011; in the data active means inhibition above about 17%;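 further: 0% = agonist challenge with vehicle and 100% = vehicle alone without agonist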
The depositor's hits bear a star; · = not tested or not shown. Compounds with a hit are over-represented: about 2.7% of the library has one in this group of screens.

SMILES | OX1R antag-1 | CHO parental Ca | V1R ag counter | OX1R antag-2 | OXTR ag | OXTR potentiate | OX1R Ca confirm | CHO Ca counter | OX1R HTRF conf | CHO-K1 HTRF
COc1ccc(CCNC(=O)COc2ccc(-c3ccc(C)cc3)cc2)cc1OC | 66* | -14 | 4 | 70* | 5 | -4 | 24 | -2 | 76* | 9
COc1ccc2cc3cc(C(=O)Nc4ccc5c(c4)OCO5)oc3nc2c1 | 23 | 2 | 0 | -18 | 1 | -6 | · | · | · | ·
CCN1C(=O)c2ccc(C(=O)O)cc2C1=O | 23 | 3 | 1 | -6 | 0 | -7 | · | · | · | ·
COc1ccc(Nc2nc3ccccc3nc2NS(=O)(=O)c2cccs2)c(OC)c1 | 14 | -16 | 1 | 3 | 3 | -4 | · | · | · | ·
O=C(CSCc1ccc(Cl)cc1)N/N=C/c1ccc(OCC(=O)Nc2ccccc2)cc1 | 68 | 14 | 6 | 36 | 3 | -12 | 6 | 4 | · | ·
O=C(O)c1cccc(-c2ccc(/C=N/NC(=O)c3cccnc3)o2)c1 | 37 | -1 | 1 | -8 | 1 | -1 | · | · | · | ·
O=C(NCC1CCCO1)c1cccc(Oc2ccc([N+](=O)[O-])cc2)c1 (stereo unspecified) | 11 | 12 | 7 | 1 | 2 | -13 | · | · | · | ·
O=C1c2c([N+](=O)[O-])cc([N+](=O)[O-])cc2S(=O)N1Cc1ccccc1 (stereo unspecified) | 105* | -7 | 1 | -22 | 1 | 2 | · | · | 40 | 86*
CCOc1ccccc1CN1CCCC(C(=O)Nc2cccc(-n3cccn3)c2)C1 (stereo unspecified) | 16 | -6 | 6 | -15 | 8 | -17 | · | · | · | ·
CC(=O)c1cccc(NC(=O)c2ccc(C)c(S(=O)(=O)N3CCOCC3)c2)c1 | 27 | -15 | 6 | -12 | 1 | -11 | · | · | · | ·
COc1ccc(-c2ccc3c(c2)S(=O)(=O)c2cccc(C(=O)O)c2C3=O)cc1OC | 22 | 1 | 1 | 6 | 1 | -2 | · | · | · | ·
Cc1nc2ccc(NS(=O)(=O)c3c(F)cc(F)cc3Br)cc2s1 | 13 | -2 | 9 | 38 | 13 | -12 | 15 | 16 | · | ·
COC(=O)c1sc(NC(=O)COc2ccc(OC)cc2)nc1C | 18 | -16 | 2 | -16 | 1 | 3 | · | · | · | ·
COc1cc(/C=C2/S/C(=N/S(=O)(=O)c3ccccc3)NC2=O)c([N+](=O)[O-])cc1OC | 26 | -11 | 0 | -8 | -1 | -13 | · | · | · | ·
CC1CC(C)CN(C(=S)SCc2nc(N)nc(Nc3ccccc3)n2)C1 (stereo unspecified) | 75* | -30 | 0 | 40* | -2 | -9 | 48* | -14 | 77* | 4
Cc1ccc(Cl)cc1N1CCN(C(=O)c2ccc3c(c2)CCN3S(C)(=O)=O)CC1 | 16 | 13 | 10 | 31 | 7 | -15 | -2 | -5 | · | ·
COc1cc(OC)c(-c2nc3ccccc3s2)cc1OC | 94* | -10 | -1 | 54* | -2 | -8 | 36* | -6 | 93* | 10
Cc1[nH]c2ccccc2c1C(=O)CSc1nc2ccccc2[nH]1 | 80* | -13 | 5 | 54* | 6 | -9 | 38* | -2 | 91* | 2
N#CC1(NC(=O)COc2ccc(C(N)=O)cc2)CCCC1 | 8 | 0 | 2 | -9 | 0 | -10 | · | · | · | ·
N#Cc1cc(C(=O)c2cc(Br)ccc2O)cn(Cc2ccccc2)c1=O | 9 | 23 | 5 | 24 | 3 | -26 | 2 | 10 | · | ·
O=C(CSc1ccc(-c2ccccc2)nn1)c1cccs1 | 102* | -7 | -1 | 50* | -2 | -18 | 99* | -4 | 90* | -4
CC(C(=O)Nc1nc(-c2ccc(F)cc2)cs1)N1C(=O)C2CC=CCC2C1=O (stereo unspecified) | 27 | 6 | 7 | 4 | 2 | -5 | · | · | · | ·
CCOC(=O)C1=C(COC(=O)c2ccc3ccccc3c2O)NC(=O)NC1C (stereo unspecified) | 104* | -18 | 1 | 101* | 0 | -11 | 100* | -28 | 91* | -22
CCCNC(=S)N1CCN(c2nc(-c3cccc(OC)c3)cs2)CC1 | 33 | -1 | 4 | -22 | 2 | -14 | · | · | · | ·
CCn1c2ccccc2c2nc3ccccc3nc21 | 93* | -5 | -1 | 27 | -2 | -1 | 43* | -11 | 93* | -6
SMILES | OX1R antag-1 | CHO parental Ca | V1R ag counter | OX1R antag-2 | OXTR ag | OXTR potentiate | OX1R Ca confirm | CHO Ca counter | OX1R HTRF conf | CHO-K1 HTRF
O=C(Nc1cccc(Cl)c1)Nc1ccc2c(c1)OCO2 | 69 | 15 | 10 | 32 | 10 | -25 | 9 | 6 | · | ·
COc1ccccc1NS(=O)(=O)c1ccc2oc(SC(C)C(=O)N3CCNC3=O)nc2c1 (stereo unspecified) | 32* | -10 | 14 | 36 | 14 | -12 | 31* | -1 | 62* | -10
CC1CN(C(=O)CCC(=O)NCc2ccc(Cl)cc2)c2ccccc2O1 (stereo unspecified) | 23 | 1 | 3 | -31 | 2 | -5 | · | · | · | ·
CCn1c(C)c(C)c2cc(C(=O)Nc3cccc(Cl)c3)ccc21 | 121* | 28 | 0 | 40 | -1 | -20 | -6 | -11 | 85* | 9
O=C(Nc1ccc(Cl)cc1)c1ccc2snnc2c1 | 16 | 10 | 9 | 1 | 3 | -10 | · | · | · | ·
COc1ccc(-c2[nH]ncc2N=Nc2ccccc2)cc1 | 98* | 5 | 0 | 28 | -1 | -7 | 25 | 2 | 45 | 13
COc1cccc(OC)c1C(=O)Nc1nc(-c2ccccc2)cs1 | 97* | -17 | 1 | 38* | -1 | -2 | 30* | -9 | 89* | 5
